High-throughput results: PubChem, several laboratories
Hits are enriched below; roughly 1.8% of the tested compounds scored in any of these assays.
EBNA-1 inh: blocks EBNA-1 binding to DNA | EBNA-1 DNA binding, fluorescence polarization | inhibition, % at 14.8 µM | 300,000 compounds, 0.34% hits | AID 1950; in the data active = inhibition above about 28%
GSTO1 counter: GSTO1 inhibition, counter-screen for RBBP9 inhibitors. P78417. recombinant GSTO1, activity-based probe fluorescence polarization. inhibition, % at 5.96 µM. 300,000 compounds, 1.1% hits. AID 1974;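 active = inhibition above the campaign mean inhibition plus 3 SD, cut at about 35% in these data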;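 note: 0% = GSTO1-1 with DMSO and 100% = wells lacking GSTO1-1 enzyme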
ZTA counter: blocks Epstein-Barr virus ZTA, an EBNA-1 counter-screen; 320,000 compounds, 0.15% hits; AID 2234; inhibition, % at 11 µM; ZTA-DNA binding, fluorescence polarization; in the data active = inhibition above about 33%
procasp7 counter: activates human procaspase-7, counter-screen for procaspase-3 activators; activation, % at 8.5 µM; recombinant procaspase-7, Ac-DEVD-pNA absorbance 405 nm; D23A/D198A/D206A triple mutant, cannot self-cleave; scale: DMSO 0, 5 µM enzyme 100; AID 463210; 330,000 compounds, 0.093% hits;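 active = percent activation above the screen-wide mean plus 3 SD, cut at about 25% in these data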
Target sequence (P55210 whole entry D23A/D198A/D206A): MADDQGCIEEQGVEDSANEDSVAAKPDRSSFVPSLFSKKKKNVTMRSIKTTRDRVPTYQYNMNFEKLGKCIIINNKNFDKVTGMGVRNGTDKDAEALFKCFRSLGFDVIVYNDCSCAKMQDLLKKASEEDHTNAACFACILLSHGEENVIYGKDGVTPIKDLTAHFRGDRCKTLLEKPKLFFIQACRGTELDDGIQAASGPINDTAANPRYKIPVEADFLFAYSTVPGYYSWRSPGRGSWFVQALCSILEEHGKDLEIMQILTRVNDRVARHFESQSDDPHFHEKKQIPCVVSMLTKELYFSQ
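Assay system: Uncleavable procaspase-7 mutant enzyme | Input: 2 µM procaspase-7 mutant as dispensed | Timing: 1 h compound preincubation, 2 h substrate cleavage, 25 °C | Repeats: One well per compound | Control set: DMSO wells as 0%, DMSO with 5 µM added PC-7 as 100% | Technique: Epi-absorbance of released pNA at 405 nm, two timepoints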
Apaf-1 inh: inhibitors of human Apaf-1 apoptosome. 330,000 compounds, 0.71% hits. AID 489030. inhibition, % at 20 µM. reconstituted apoptosome caspase-3 activity, DEVD-Rh110 fluorescence. O14727; active = inhibition of at least 40% at 20 µM;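 note: plate controls were DMSO wells for no effect and DEVD-CHO caspase inhibitor wells for full effect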
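Material: reconstituted apoptosome with Apaf-1, cytochrome c, caspase-9, procaspase-3, dATP. Technique: Rh110 fluorescence intensity. Buffer or medium: pH 7.5 Hepes buffer with CHAPS, BSA, DTT. Times: 30 min plus 50 min, RT.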
procasp3 activ: activators of human procaspase-3; P42574; recombinant procaspase-3 D3A, Ac-DEVD-pNA absorbance 405 nm; activation, % at 8.5 µM; 330,000 compounds, 0.11% hits;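 active = activation above the mean of all tested compounds plus 3 SD, cut at about 21% in these data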;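 note: 0% = DMSO alone and 100% = DMSO wells spiked with extra 5 µM PC-3 D3A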
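Evaluation: percent activation relative to control range; Material: Procaspase-3 D3A mutant, all three cleavage aspartates alanine; Compound: single dose, 8.5 µM nominal compound, 0.8% DMSO; Replication: one well per compound; Signal: absorbance at 405 nm, 0 and 120 min; Schedule: 1 h preincubation plus 2 h reaction at 25 °C.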
GSTO1 confirm: confirmation of human GSTO1 inhibitors. 2,400 compounds, 54% hits. shares compounds with GSTO1 counter. inhibition, % at 5.96 µM. recombinant GSTO1, probe fluorescence polarization;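 active = inhibition above the primary screen's cutoff, its mean inhibition plus 3 SD, cut at about 35% in these data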;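 note: loss of polarization as inhibitors block binding of rhodamine sulfonate ester activity probe; 0% = GSTO1 with DMSO and 100% = wells lacking GSTO1 enzyme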
GSTO1 recomb ABPP: blocks recombinant human glutathione S-transferase omega 1; inhibition, % at 1 µM; 130 compounds, 30% hits; AID 463110; recombinant GSTO1, gel ABPP SE-Rh probe fluorescence; shares compounds with GSTO1 counter;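 active = inhibition of the enzyme GSTO1 above about 75%, limit read from the data; inactive = inhibition below that limit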
* marks the source's active call; other numbers are inactive results; · = not tested or not shown.

SMILES	EBNA-1 inh	GSTO1 counter	ZTA counter	procasp7 counter	Apaf-1 inh	procasp3 activ	GSTO1 confirm	others
CCC(C(=O)OCC(=O)Nc1ccc(Cl)c(S(=O)(=O)N(C)C)c1)c1ccccc1 (configuration not stated)	-3	65*	8	9	6	-5	-2
COc1ccc(NC(=O)c2onc(C)c2Cl)cc1OC	0	39*	-9	3	3	2	7
CN(CC(=O)Nc1cccc(F)c1)C(=O)c1ccccc1CCc1ccccc1	2	-8	-12	6	9	0	·
O=Cc1ccccc1-n1cccn1	-5	1	2	1	-14	1	·
CC(C(=O)OCC(=O)Nc1cccc(S(=O)(=O)N2CCOCC2)c1)N1C(=O)c2ccccc2C1=O (configuration not stated)	1	39*	-3	6	2	6	24
COc1ccc(C(CNC(=O)CN(C)S(=O)(=O)c2ccc(C)cc2)N2CCCC2)cc1 (configuration not stated)	·	·	·	6	-3	3	·
CCOC(=O)N=S(=O)(Oc1ccc([N+](=O)[O-])cc1)c1ccc(Cl)cc1 (configuration not stated)	-1	-4	0	5	9	4	·
CCCCCCCCn1c2c(c(=N)c3ccccc31)CCC2	·	·	·	·	34	·	·
Cc1cccc(NC2=C/C(=N/S(=O)(=O)c3cccs3)c3ccccc3C2=O)c1	0	84*	8	2	·	-5	81*
CN(C)c1ccc(NS(=O)(=O)c2ccc(-c3csnn3)cc2)cc1	-7	39*	-1	-5	-4	1	30
COc1ccc(/C=C2\SC(=O)N(CCNC(=O)C3=COCCO3)C2=O)cc1	0	42*	-4	10	2	2	9
Cc1ccccc1NC(=O)C(Cl)=C(Cl)Cl	-15	44*	1	0	5	-5	24
Cn1c(C(=O)O)c(CC(=O)N2CCC(Cc3ccccc3)CC2)c2ccccc21	6	42*	2	-8	9	-6	9
CN(C)S(=O)(=O)c1ccc(C(=O)NNC(=O)C23CC4CC(CC(C4)C2)C3)cc1	·	·	·	-1	-2	3	·
CC1CCCN(C(=O)NC2CC(=O)N(c3ccc4c(c3)OCCO4)C2)C1 (configuration not stated)	15	3	9	-1	-6	5	·
CC(C)CCn1c(=O)c2ccccc2n2c(CCl)nnc12	-5	81*	4	-3	-12	-10	95*	GSTO1 recomb ABPP=81*
O=C1NN(c2ccccc2)C(=O)/C1=C/c1cccs1	5	63*	0	-1	-4	3	11
C/C(=N\NS(=O)(=O)c1ccc(Cl)c([N+](=O)[O-])c1)c1cc2ccccc2o1	4	40*	5	-6	2	5	14
CCOC(=O)c1nc(N/N=C/c2ccccc2)sc1Br	8	51*	10	4	25	0	21
CCOC(=O)c1sc(Nc2ccc(OCC)cc2)nc1C	-5	11	2	3	10	3	·
O=C(/C=C/c1cccc(Cl)c1Cl)OCC(=O)N1CCOCC1	·	·	·	·	0	·	·
O=[N+]([O-])c1ccccc1N/N=C/c1cccc(O)c1O	17	49*	-4	-6	-2	-6	8
Oc1ccc(-c2csc(-c3cccnc3)n2)cc1O	-8	59*	10	-32	-11	-16	6
COc1ccc(Br)cc1-c1nc(CCl)cs1	-2	72*	-5	-7	9	-15	97*	GSTO1 recomb ABPP=53
